Test results taken from ChEMBL document CHEMBL4350963, “Discovery and Lead-Optimization of 4,5-Dihydropyrazoles as Mono-Kinase Selective, Orally Bioavailable and Efficacious Inhibitors of Receptor Interacting Protein 1 (RIP1) Kinase” (J Med Chem, 2019).
Converted amounts (≈) assume the structure as drawn.

Assays:
[1] = Chromatographic hydrophobicity index, log D of the compound at pH 7.4 by reverse-phase HPLC analysis; assay type: physicochemical; settings: buffer
In short: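 Log D at pH 7.4 was calculated from the retention time on a fast-gradient reverse-phase HPLC run.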

[2] = Cmax in rat at 2 mg/kg, po; assay type: ADME, organism-based; design: dose 2 mg/kg, route oral; settings: in vivo
In short: (§1)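 Rat pharmacokinetics: the iv arm was dosed at 1 mg/kg in 5% DMSO/20% Cavitron aqueous solution. The oral arm was dosed at 2 mg/kg in 5% DMSO/6% Cavitron aqueous solution. Bioavailability was calculated non-crossover, from average exposures in separate oral and iv studies.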

[3] = Tmax in rat at 2 mg/kg, po; assay type: ADME, organism-based; settings: in vivo
[4] = AUC (0 to infinity) in rat at 2 mg/kg, po; assay type: ADME, organism-based; design: dose 2 mg/kg, route oral, time infinity; settings: in vivo; in short: as §1
[5] = Volume of distribution at steady state in rat at 1 mg/kg, iv; assay type: ADME, organism-based; settings: in vivo, read-out: Vdss
[6] = AUC (0 to infinity) in rat at 1 mg/kg, iv; assay type: ADME, organism-based; design: dose 1 mg/kg, time infinity, route intravenous; settings: in vivo; in short: as §1
[7] = Oral bioavailability in rat at 2 mg/kg; assay type: ADME, organism-based; settings: in vivo
[8] = Solubility of the compound in fasted state simulated intestinal fluid measured after 4 hrs using crystalline sample; assay type: physicochemical
[9] = Lipophilicity, log P of the compound; assay type: physicochemical; settings: octanol/water
[10] = Drug metabolism in rat blood assessed as hydroxylation; assay type: ADME, tissue-based
[11] = Drug metabolism in rat bile assessed as hydroxylation; assay type: ADME, tissue-based
[12] = Drug metabolism in rat urine assessed as hydroxylation; assay type: ADME
[13] = Drug exposure in rat at 2 mg/kg, po; assay type: ADME, organism-based; settings: in vivo, BLD = below limit of detection; in short: as §1

## O=C(C1CCC1)N1N=CCC1c1ccccc1 (stereo unspecified)
[1]
  chromatographic logD: 4.7

## Cc1ccc(C2CC=NN2C(=O)C(C)(C)C)cc1 (stereo unspecified)
[1]
  chromatographic logD: 6.4

## CC(C)(C)C(=O)N1N=CCC1c1ccc(S(C)(=O)=O)cc1 (stereo unspecified)
[1]
  chromatographic logD: 4.1

## CC(C)(CN)C(=O)N1N=CCC1c1ccccc1 (stereo unspecified)
[1]
  chromatographic logD: 1.4

## C[C@@H]1C=NN(C(=O)C(C)(C)C)[C@@H]1c1ccccc1
[1]
  chromatographic logD: 6.5

## CC(C)(C)C(=O)N1N=CCC1c1cocn1 (stereo unspecified)
[1]
  chromatographic logD: 3
[2]
  Cmax: 345 ng/mL
[3]
  Tmax: 5 min
[4]
  AUC(0-inf): 200 ng·h/mL

## O=C(C1CCN(c2ccncn2)CC1)N1N=CC[C@H]1c1ccccc1
[1]
  chromatographic logD: 3.2

## CC(C)(C)C(=O)N1N=CCC1c1cccnc1 (stereo unspecified)
[1]
  chromatographic logD: 3.2
[2]
  Cmax: 360 ng/mL
[3]
  Tmax: 5 min
[4]
  AUC(0-inf): 260 ng·h/mL

## CC(C)(C)C(=O)N1N=CCC1c1cc[nH]n1 (stereo unspecified)
[1]
  chromatographic logD: 2.7

## CC(C)(C)C(=O)N1N=CCC1c1c[nH]cn1 (stereo unspecified)
[1]
  chromatographic logD: 1.7

## CC(C)(C)C(=O)N1N=CCC1c1ccncc1 (stereo unspecified)
[1]
  chromatographic logD: 3.2

## O=C(C1CCCCC1)N1CCC(C(=O)N2N=CCC2c2ccccc2)CC1 (stereo unspecified)
[1]
  chromatographic logD: 5.4

## N#Cc1cnc(N2CCC(C(=O)N3N=CC[C@H]3c3cc(F)cc(F)c3)CC2)cn1
[1]
  chromatographic logD: 5.2
[2]
  Cmax: 73 ng/mL
[3]
  Tmax: 38 min
[5]
  Vd: 6.1 L/kg
[6]
  AUC(0-inf): 400 ng·h/mL
[7]
  bioavailability: 99%

## CC(C)(CO)C(=O)N1N=CCC1c1ccccc1 (stereo unspecified)
[1]
  chromatographic logD: 3.4

## O=C(c1ccncc1)N1N=CCC1c1ccccc1 (stereo unspecified)
[1]
  chromatographic logD: 2.7

## CN1CCC(C2CC=NN2C(=O)C(C)(C)C)CC1 (stereo unspecified)
[1]
  chromatographic logD: 1.4

## O=C(C1CCN(c2ccccn2)CC1)N1N=CC[C@H]1c1ccccc1
[1]
  chromatographic logD: 5.1

## Cc1nnc(N2CCC(C(=O)N3N=CC[C@H]3c3ccccc3)CC2)o1
[1]
  chromatographic logD: 3.2
[5]
  Vd: 1.6 L/kg
[6]
  AUC(0-inf): 800 ng·h/mL

## O=C(C1CCN(c2ncccn2)CC1)N1N=CC[C@H]1c1ccccc1
[1]
  chromatographic logD: 4.7

## CC(C)(C)C(=O)N1CCSC1c1ccccc1 (stereo unspecified)
[1]
  chromatographic logD: 5.6

## O=C(C1CCCC1)N1N=CCC1c1ccccc1 (stereo unspecified)
[1]
  chromatographic logD: 5.4

## CC(C)(C)C(=O)N1CCNCC1c1ccccc1 (stereo unspecified)
[1]
  chromatographic logD: 2.5

## O=C(C1CCN(C(=O)C(F)(F)F)CC1)N1N=CCC1c1ccccc1 (stereo unspecified)
[1]
  chromatographic logD: 4.9

## CC(C)(C)C(=O)n1nccc1-c1ccccc1
[1]
  chromatographic logD: 8.3

## CC(C)(C)C(=O)N1CCOCC1c1ccccc1 (stereo unspecified)
[1]
  chromatographic logD: 4.7

## O=C(c1c[nH]nn1)N1CCC(C(=O)N2N=CCC2c2ccccc2)CC1 (stereo unspecified)
[1]
  chromatographic logD: 2
[5]
  Vd: 1.3 L/kg
[6]
  AUC(0-inf): 450 ng·h/mL

## CC(C)(C)C(=O)N1N=CCC1C1CCCC1 (stereo unspecified)
[1]
  chromatographic logD: 6.7

## O=C(C1CCCCC1)N1N=CCC1c1ccccc1 (stereo unspecified)
[1]
  chromatographic logD: 5.9

## CC(C)(C)C(=O)N1N=CCC1C1CCOCC1 (stereo unspecified)
[1]
  chromatographic logD: 4.1

## O=C(C1CCOCC1)N1N=CCC1c1ccccc1 (stereo unspecified)
[1]
  chromatographic logD: 3.1
[2]
  Cmax: 95 ng/mL
[3]
  Tmax: 5 min
[4]
  AUC(0-inf): 44 ng·h/mL

## CC(=O)N1CCC(C(=O)N2N=CC[C@H]2c2ccccc2)CC1
[1]
  chromatographic logD: 2.5
[8]
  solubility thermodynamic at 4 h: 7400 µg/mL (≈ 24.7 mM)
[2]
  Cmax: 795 ng/mL
[3]
  Tmax: 30 min
[4]
  AUC(0-inf): 1600 ng·h/mL
[5]
  Vd: 1.7 L/kg
[6]
  AUC(0-inf): 420 ng·h/mL

## O=C(C1CCOC1)N1N=CCC1c1ccccc1 (stereo unspecified)
[1]
  chromatographic logD: 3

## Cc1ccc(C2CC=NN2C(=O)C(C)(C)C)cc1F (stereo unspecified)
[1]
  chromatographic logD: 6.6

## CC(C)C(=O)N1N=CCC1c1ccccc1 (stereo unspecified)
[1]
  chromatographic logD: 4.4

## O=C(c1ccccn1)N1N=CCC1c1ccccc1 (stereo unspecified)
[1]
  chromatographic logD: 2.4

## CC(C)(C)C(=O)N1N=CC[C@H]1c1ccccc1
[9]
  logP: 5.9
[10]
  Drug metabolism: Metabolite_Detected
[11]
  Drug metabolism: Metabolite_Detected
[12]
  Drug metabolism: Metabolite_Detected
[1]
  chromatographic logD: 5.8
[13]
  Drug uptake: Bld

## O=C(c1cn[nH]c1)N1CCC(C(=O)N2N=CCC2c2ccccc2)CC1 (stereo unspecified)
[1]
  chromatographic logD: 2.1
[5]
  Vd: 1.6 L/kg
[6]
  AUC(0-inf): 360 ng·h/mL

## CCC(=O)N1CCC(C(=O)N2N=CCC2c2ccccc2)CC1 (stereo unspecified)
[1]
  chromatographic logD: 3.2

## CN1CCC(C(=O)N2N=CCC2c2ccccc2)CC1 (stereo unspecified)
[1]
  chromatographic logD: 1.1

## CC(C)(C)C(=O)N1N=CCC1c1ccc(C(C)(C)C)cc1 (stereo unspecified)
[1]
  chromatographic logD: 8

## CC(C)(C)C(=O)N1N=CCC1c1cccc(F)c1 (stereo unspecified)
[1]
  chromatographic logD: 5.9

## CC(C)(C)C(=O)N1CCC1c1ccccc1 (stereo unspecified)
[1]
  chromatographic logD: 5

## N#Cc1nccc(N2CCC(C(=O)N3N=CC[C@H]3c3cc(F)cc(F)c3)CC2)n1
[1]
  chromatographic logD: 5.1

## CC(C)(C)C(=O)N1N=CCC1c1ccccn1 (stereo unspecified)
[1]
  chromatographic logD: 3.5

## CC1=NN(C(=O)C(C)(C)C)[C@H](c2ccccc2)C1
[1]
  chromatographic logD: 6.4

## O=C(c1cccnc1)N1CCC(C(=O)N2N=CCC2c2ccccc2)CC1 (stereo unspecified)
[1]
  chromatographic logD: 2.6

## O=C(c1cnco1)N1CCC(C(=O)N2N=CC[C@H]2c2ccccc2)CC1
[1]
  chromatographic logD: 2.7
[5]
  Vd: 2.1 L/kg
[6]
  AUC(0-inf): 400 ng·h/mL

## O=C(c1cscn1)N1CCC(C(=O)N2N=CC[C@H]2c2ccccc2)CC1
[1]
  chromatographic logD: 3

## O=C(c1cccnc1)N1N=CCC1c1ccccc1 (stereo unspecified)
[1]
  chromatographic logD: 2.7

## CN1CCN(C(=O)C(C)(C)C)C(c2ccccc2)C1 (stereo unspecified)
[1]
  chromatographic logD: 4.9

## CC(C)(C)C(=O)N1N=CCC1c1cccc(Cl)c1 (stereo unspecified)
[1]
  chromatographic logD: 6.6

## O=C(C1CCN(c2cccnn2)CC1)N1N=CC[C@H]1c1ccccc1
[1]
  chromatographic logD: 3.4

## N#Cc1ccc(N2CCC(C(=O)N3N=CC[C@H]3c3cc(F)cc(F)c3)CC2)nn1
[1]
  chromatographic logD: 4.8

## O=C(c1ccccc1)N1N=CCC1c1ccccc1 (stereo unspecified)
[1]
  chromatographic logD: 4.6

## O=C(C1CCN(c2ccccc2)CC1)N1N=CCC1c1ccccc1 (stereo unspecified)
[1]
  chromatographic logD: 6.3

## O=C(c1ccccn1)N1CCC(C(=O)N2N=CCC2c2ccccc2)CC1 (stereo unspecified)
[1]
  chromatographic logD: 3.1

## CC(C)(C)C(=O)N1N=CCC1c1ccc(Cl)cc1 (stereo unspecified)
[1]
  chromatographic logD: 6.6

## CC(C)(C)C(=O)N1CCCCC1c1ccccc1 (stereo unspecified)
[1]
  chromatographic logD: 6.7

## O=C(c1cc[nH]n1)N1CCC(C(=O)N2N=CCC2c2ccccc2)CC1 (stereo unspecified)
[1]
  chromatographic logD: 2.4

## O=C(c1cocn1)N1CCC(C(=O)N2N=CCC2c2ccccc2)CC1 (stereo unspecified)
[1]
  chromatographic logD: 2.9
[5]
  Vd: 0.98 L/kg
[6]
  AUC(0-inf): 290 ng·h/mL

## O=C(c1ccccc1)N1CCC(C(=O)N2N=CCC2c2ccccc2)CC1 (stereo unspecified)
[1]
  chromatographic logD: 4.4

## CC(C)(C)C(=O)N1N=CCC1C1CCCCC1 (stereo unspecified)
[1]
  chromatographic logD: 7.3

## CC(C)(C)C(=O)N1N=CCC1c1cc(F)cc(F)c1 (stereo unspecified)
[1]
  chromatographic logD: 6.3

## O=C(C1CCN(c2ccccc2)CC1)N1N=CC[C@H]1c1ccccc1
[1]
  chromatographic logD: 6.3

## CC(C)(C)C(=O)N1N=CCC1c1ccccc1 (racemic)
[1]
  chromatographic logD: 5.8

## CC(=O)N1CCC(C(=O)N2N=CCC2c2ccccc2)CC1 (racemic)
[1]
  chromatographic logD: 2.5
